Data from ChEMBL document CHEMBL1629526, “4-[1-(Substituted aryl/alkyl carbonyl)-benzoimidazol-2-yl]-benzenesulfonic acids: synthesis, antimicrobial activity, QSAR studies, and antiviral evaluation” (Eur J Med Chem, 2010).
In brackets after ≈: the same amount, converted by molar mass.

Columns and labels:
[1] = Cytotoxicity against human HeLa cells assessed as altered cell morphology; assay type: cell-based
Method in brief: (§1)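 Uninfected cell cultures run alongside the antiviral assays, exposed to serial compound dilutions and incubated at 37 °C for 2–4 days. Toxicity was scored microscopically and reported as the minimum cytotoxic concentration (MCC), the lowest concentration causing a detectable change in normal cell morphology.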

Staphylococcus aureus = experiment: Antimicrobial activity against Staphylococcus aureus after 24 hrs by tube dilution method; assay type: functional
Human alphaherpesvirus 1 [2] = experiment: Antiviral activity against thymidine kinase deficient acyclovir-resistant Herpes simplex virus 1 KOS infected in HEL cells assessed as inhibition of virus induced cytopathicity after 2 to 4 days by MTS assay; assay type: functional, organism-based; conditions: Human alphaherpesvirus 1, KOS
Bacillus subtilis = experiment: Antimicrobial activity against Bacillus subtilis after 24 hrs by tube dilution method; assay type: functional
Method in brief: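 Serial dilutions in double-strength nutrient broth (I.P.) with ciprofloxacin as reference, tube dilution, incubated 37 °C for 24 h. MIC is the lowest concentration that inhibited growth.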

Coxsackievirus B4 [3] = experiment: Antiviral activity against coxsackievirus B4 infected in human HeLa cells assessed as inhibition of virus induced cytopathicity after 2 to 4 days by MTS assay; assay type: functional, organism-based; conditions: Enterovirus B
[4] = system: Mammalian orthoreovirus 1; experiment: Antiviral activity against Reovirus 1 virus infected in african green monkey Vero cells assessed as inhibition of virus induced cytopathicity after 2 to 4 days by MTS assay; assay type: functional, organism-based; conditions: Mammalian orthoreovirus 1, Vero
MDCK = experiment: Cytotoxicity against MDCK cells assessed as cell viability by MTS assay; assay type: cell-based, Canis lupus familiaris; conditions: dog, mdck
Method in brief: (§2)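 Uninfected cultures were run in parallel with the antiviral assays. Viability was read by colorimetric formazan MTS assay.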

Human alphaherpesvirus 2 = experiment: Antiviral activity against Herpes simplex virus 2 G infected in HEL cells assessed as inhibition of virus induced cytopathicity after 2 to 4 days by MTS assay; assay type: functional, organism-based; conditions: Human alphaherpesvirus 2, strain G
[5] = Cytotoxicity against cat CRFK cells assessed as cell viability by MTS assay; assay type: cell-based, Felis catus; method in brief: as §2
[6] = system: Vesicular stomatitis virus; experiment: Antiviral activity against Vesicular stomatitis virus infected in HEL cells assessed as inhibition of virus induced cytopathicity after 2 to 4 days by MTS assay; assay type: functional, organism-based
[7] = Cytotoxicity against MDCK cells assessed as altered cell morphology; assay type: cell-based, Canis lupus familiaris; conditions: dog; method in brief: as §1
Candida albicans = experiment: Antimicrobial activity against Candida albicans after 48 hrs by tube dilution method; assay type: functional
[8] = system: Vesicular stomatitis virus; experiment: Antiviral activity against Vesicular stomatitis virus infected in human HeLa cells assessed as inhibition of virus induced cytopathicity after 2 to 4 days by MTS assay; assay type: functional, organism-based
Aspergillus niger = experiment: Antimicrobial activity against Aspergillus niger after 7 days by tube dilution method; assay type: functional; conditions: 168 h
[9] = Cytotoxicity against african green monkey Vero cells assessed as altered cell morphology; assay type: cell-based; conditions: chlorocebus sabaeus; method in brief: as §1
Coxsackievirus B4 [10] = experiment: Antiviral activity against coxsackievirus B4 infected in human HeLa cells assessed as inhibition of virus induced cytopathicity by visual scoring of CPE; assay type: functional, organism-based; conditions: Enterovirus B
Influenza B virus [11] = experiment: Antiviral activity against Influenza B virus infected in MDCK cells assessed as inhibition of virus induced cytopathicity by visual scoring of CPE; assay type: functional, organism-based
Influenza A virus [12] = experiment: Antiviral activity against Influenza A H3N2 virus subtype infected in MDCK cells assessed as inhibition of virus induced cytopathicity after 2 to 4 days by MTS assay; assay type: functional, organism-based
[13] = system: Respiratory syncytial virus; experiment: Antiviral activity against Respiratory syncytial virus infected in human HeLa cells assessed as inhibition of virus induced cytopathicity after 2 to 4 days by MTS assay; assay type: functional, organism-based
Vaccinia virus = experiment: Antiviral activity against Vaccinia virus infected in HEL cells assessed as inhibition of virus induced cytopathicity after 2 to 4 days by MTS assay; assay type: functional, organism-based; conditions: Orthopoxvirus vaccinia
Influenza B virus [14] = experiment: Antiviral activity against Influenza B virus infected in MDCK cells assessed as inhibition of virus induced cytopathicity after 2 to 4 days by MTS assay; assay type: functional, organism-based
Sindbis virus = experiment: Antiviral activity against Sindbis virus infected in african green monkey Vero cells assessed as inhibition of virus induced cytopathicity after 2 to 4 days by MTS assay; assay type: functional, organism-based
Human alphaherpesvirus 1 [15] = experiment: Antiviral activity against Herpes simplex virus 1 KOS infected in HEL cells assessed as inhibition of virus induced cytopathicity after 2 to 4 days by MTS assay; assay type: functional, organism-based; conditions: Human alphaherpesvirus 1, KOS
Felid alphaherpesvirus 1 = experiment: Antiviral activity against Feline herpesvirus 1 infected in cat CRFK cells assessed as inhibition of virus induced cytopathicity after 2 to 4 days by MTS assay; assay type: functional, organism-based; conditions: Felid alphaherpesvirus 1, CRFK
[16] = system: Vesicular stomatitis virus; experiment: Antiviral activity against Vesicular stomatitis virus infected in human HeLa cells assessed as inhibition of virus induced cytopathicity by visual scoring of CPE; assay type: functional, organism-based
Feline coronavirus = experiment: Antiviral activity against Feline coronavirus infected in cat CRFK cells assessed as inhibition of virus induced cytopathicity after 2 to 4 days by MTS assay; assay type: functional, organism-based; conditions: Alphacoronavirus 1, CRFK
Escherichia coli = experiment: Antimicrobial activity against Escherichia coli after 24 hrs by tube dilution method; assay type: functional
Coxsackievirus B4 [17] = experiment: Antiviral activity against Coxsackie virus B4 infected in african green monkey Vero cells assessed as inhibition of virus induced cytopathicity after 2 to 4 days by MTS assay; assay type: functional, organism-based; conditions: Enterovirus B
Punta Toro virus = experiment: Antiviral activity against Punta Toro virus infected in african green monkey Vero cells assessed as inhibition of virus induced cytopathicity after 2 to 4 days by MTS assay; assay type: functional, organism-based
Influenza A virus [18] = experiment: Antiviral activity against Influenza A H3N2 virus subtype infected in MDCK cells assessed as inhibition of virus induced cytopathicity by visual scoring of CPE; assay type: functional, organism-based
HeLa = experiment: Cytotoxicity against human HeLa cells assessed as cell viability by MTS assay; assay type: cell-based; conditions: hela; method in brief: as §2
Human respirovirus 3 = experiment: Antiviral activity against parainfluenza-3 virus infected in african green monkey Vero cells assessed as inhibition of virus induced cytopathicity after 2 to 4 days by MTS assay; assay type: functional, organism-based; conditions: Human respirovirus 3, Vero
[19] = system: Respiratory syncytial virus; experiment: Antiviral activity against Respiratory syncytial virus infected in human HeLa cells assessed as inhibition of virus induced cytopathicity by visual scoring of CPE; assay type: functional, organism-based
[20] = Cytotoxicity against human HEL cells assessed as altered cell morphology; assay type: cell-based; method in brief: as §1

Structure (SMILES)	MCC [1]	MBC (Staphylococcus aureus)	EC50 (Human alphaherpesvirus 1 [2])	MBC (Bacillus subtilis)	EC50 (Coxsackievirus B4 [3])	EC50 [4]	CC50 (MDCK)	EC50 (Human alphaherpesvirus 2)	CC50 ([5]; crfk)	EC50 [6]	MCC [7]	MFC (Candida albicans)	EC50 [8]	MFC (Aspergillus niger)	MCC [9]	EC50 (Vaccinia virus)	EC50 (Human alphaherpesvirus 1 [15])	EC50 (Felid alphaherpesvirus 1)	EC50 (Feline coronavirus)	MCC [20]	further results
CCCCCCCC/C=C/CCCCCCCC(=O)n1c(-c2ccc(S(=O)(=O)O)cc2)nc2ccccc21	> 100 µg/mL	12.5 µg/mL (≈ 23.2 µM)	> 100 µg/mL	50 µg/mL (≈ 92.8 µM)	> 100 µg/mL	> 100 µg/mL	> 100 µg/mL	> 100 µg/mL	> 100 µg/mL	> 100 µg/mL	> 100 µg/mL	50 µg/mL (≈ 92.8 µM)	> 100 µg/mL	> 50 µg/mL	> 100 µg/mL	> 100 µg/mL	> 100 µg/mL	> 100 µg/mL	> 100 µg/mL	> 100 µg/mL	EC50 (Coxsackievirus B4 [10]): > 100 µg/mL; EC50 (Influenza B virus [11]): > 100 µg/mL; EC50 (Influenza A virus [12]): > 100 µg/mL; EC50 [13]: > 100 µg/mL; EC50 (Influenza B virus [14]): > 100 µg/mL; EC50 (Sindbis virus): > 100 µg/mL; EC50 [16]: > 100 µg/mL; MBC (Escherichia coli): 3.12 µg/mL (≈ 5.79 µM); EC50 (Coxsackievirus B4 [17]): > 100 µg/mL; EC50 (Punta Toro virus): > 100 µg/mL; EC50 (Influenza A virus [18]): > 100 µg/mL; CC50 (HeLa): > 100 µg/mL; EC50 (Human respirovirus 3): > 100 µg/mL; EC50 [19]: > 100 µg/mL
Cc1ccc(S(=O)(=O)n2c(-c3ccc(S(=O)(=O)O)cc3)nc3ccccc32)cc1	> 100 µg/mL	6.25 µg/mL (≈ 14.6 µM)	> 100 µg/mL	12.5 µg/mL (≈ 29.2 µM)	> 100 µg/mL	100 µg/mL (≈ 233 µM)	> 100 µg/mL	> 100 µg/mL	> 100 µg/mL	> 100 µg/mL	> 100 µg/mL	50 µg/mL (≈ 117 µM)	> 100 µg/mL	> 50 µg/mL	> 100 µg/mL	> 100 µg/mL	> 100 µg/mL	> 100 µg/mL	> 100 µg/mL	> 100 µg/mL	EC50 (Coxsackievirus B4 [10]): > 100 µg/mL; EC50 (Influenza B virus [11]): > 100 µg/mL; EC50 (Influenza A virus [12]): > 100 µg/mL; EC50 [13]: > 100 µg/mL; EC50 (Influenza B virus [14]): > 100 µg/mL; EC50 (Sindbis virus): > 250 µg/mL; EC50 [16]: > 100 µg/mL; MBC (Escherichia coli): 12.5 µg/mL (≈ 29.2 µM); EC50 (Coxsackievirus B4 [17]): > 100 µg/mL; EC50 (Punta Toro virus): > 100 µg/mL; EC50 (Influenza A virus [18]): > 100 µg/mL; CC50 (HeLa): > 100 µg/mL; EC50 (Human respirovirus 3): > 100 µg/mL; EC50 [19]: > 100 µg/mL
O=c1[nH]c(=O)n([C@H]2C[C@H](O)[C@@H](CO)O2)cc1/C=C/Br [BRIVUDINE]			> 250 µg/mL													112 µg/mL (≈ 336 µM)				> 250 µg/mL	
Nc1ccn(C[C@@H](CO)OCP(=O)(O)O)c(=O)n1.O.O [CIDOFOVIR]			> 250 µg/mL					0.2 µg/mL								> 250 µg/mL	0.4 µg/mL			> 250 µg/mL	
Nc1nc2c(ncn2COC(CO)CO)c(=O)[nH]1 [GANCICLOVIR]			58 µg/mL (≈ 227 µM)					0.03 µg/mL (≈ 0.118 µM)									0.03 µg/mL (≈ 0.118 µM)	> 100 µg/mL	1.7 µg/mL (≈ 6.66 µM)	> 100 µg/mL	CC50 ([5]; CRFK cells, read-out: CC50): > 100 µg/mL
